In ChEMBL document CHEMBL1131450, “Synthesis and antitumor evaluation of 2,5-disubstituted-indazolo[4, 3-gh]isoquinolin-6(2H)-ones (9-aza-anthrapyrazoles)” (J Med Chem, 1998):
Values after ≈ are worked out from the molar mass of the structure shown. One block for each compound: values may come before it.

What was measured:
MX1 [1] = experiment: In vivo antitumor activity was measured on MX-1 human mammary carcinoma cells. TWI%=tumor weight inhibition. Optimal dose 17.5 mg/kg/day.; format: functional
P388 [2] = experiment: In vivo antitumor activity was measured on systemic P388 murine leukemia cells. Optimal dose 75 mg/kg/day.; format: functional, Mus musculus; conditions: in the assay text read “7.5 mg/kg/day” for “75 mg/kg/day”
Outline: (§1)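 CD2F1 male mice given 10⁶ P388 leukemia cells iv (day 0); drug given iv on days 1, 4 and 7. Survival expressed as T/C% = median survival time of treated / median survival of controls × 100, reported at optimal dose (mg/kg/day) or maximum tested dose.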

LoVo [3] = experiment: In vitro cytotoxicity on human colon adenocarcinoma (LoVo ) tumor cell line.; format: functional, cell-based
LoVo/Dx (Homo sapiens) = experiment: cells
LoVo [4] = experiment: Resistance index measured as the ratio of IC50 of LoVo/Dx cell line to that of LoVo cell line.; format: functional, Homo sapiens
MX1 [5] = experiment: In vivo antitumor activity was measured on MX-1 human mammary carcinoma cells. TWI%=tumor weight inhibition. Optimal dose 20 mg/kg/day.; format: functional
P388 [6] = format: functional, Mus musculus
MX1 [7] = experiment: In vivo antitumor activity was measured on MX-1 human mammary carcinoma cells. TWI%=tumor weight inhibition. Maximum tested dose 90 mg/kg/day.; format: functional
P388 [8] = experiment: In vivo antitumor activity was measured on systemic P388 murine leukemia cells. Maximum tested dose 40 mg/kg/day.; format: functional, Mus musculus; outline: as §1
MX1 [9] = experiment: In vivo antitumor activity was measured on MX-1 human mammary carcinoma cells. TWI%=tumor weight inhibition. Optimal dose 150 mg/kg/day.; format: functional
P388 [10] = experiment: In vivo antitumor activity was measured on systemic P388 murine leukemia cells. Optimal dose 7.5 mg/kg/day.; format: functional, Mus musculus; outline: as §1
P388 [11] = experiment: In vivo antitumor activity was measured on systemic P388 murine leukemia cells. Toxic deaths observed at dose 18 mg/kg/day.; format: functional, Mus musculus
MX1 [12] = experiment: In vivo antitumor activity was measured on MX-1 human mammary carcinoma cells. TWI%=tumor weight inhibition. Optimal dose 8 mg/kg/day.; format: functional
MX1 [13] = experiment: In vivo antitumor activity was measured on MX-1 human mammary carcinoma cells. TWI%=tumor weight inhibition. Optimal dose at 3 mg/kg/day; format: functional
P388 [14] = experiment: In vivo antitumor activity was measured on systemic P388 murine leukemia cells. Optimal dose at 3 mg/kg/day; format: functional, Mus musculus; outline: as §1
MX1 [15] = experiment: In vivo antitumor activity was measured on MX-1 human mammary carcinoma cells. TWI%=tumor weight inhibition. Optimal dose 90 mg/kg/day.; format: functional
P388 [16] = experiment: In vivo antitumor activity was measured on systemic P388 murine leukemia cells. Maximum tested dose 60 (mg/kg/day); format: functional, Mus musculus; outline: as §1
MX1 [17] = experiment: Antitumor activity was measured on MX-1 human mammary carcinoma cells. TWI%=tumor weight inhibition. Optimal dose at 7.5 mg/kg/day; format: functional
P388 [18] = experiment: In vivo antitumor activity was measured on systemic P388 murine leukemia cells. Optimal dose at 7.5 mg/kg/day; format: functional, Mus musculus; outline: as §1
MX1 [19] = experiment: In vivo antitumor activity was measured on MX-1 human mammary carcinoma cells. TWI%=tumor weight inhibition. Optimal dose 40 mg/kg/day.; format: functional
MX1 [20] = experiment: In vivo antitumor activity was measured on MX-1 human mammary carcinoma cells. TWI%=tumor weight inhibition. Optimal dose 24 mg/kg/day.; format: functional
P388 [21] = experiment: In vivo antitumor activity was measured on systemic P388 murine leukemia cells. Maximum tested dose 12 mg/kg/day.; format: functional, Mus musculus; outline: as §1
MX1 [22] = experiment: In vivo antitumor activity was measured on MX-1 human mammary carcinoma cells. TWI%=tumor weight inhibition. Optimal dose 12 mg/kg/day.; format: functional
MX1 [23] = experiment: In vivo antitumor activity was measured on MX-1 human mammary carcinoma cells. TWI%=tumor weight inhibition. Optimal dose 13 mg/kg/day.; format: functional
MX1 [24] = experiment: In vivo antitumor activity was measured on MX-1 human mammary carcinoma cells. TWI%=tumor weight inhibition. Optimal dose 120 mg/kg/day.; format: functional
P388 [25] = experiment: In vivo antitumor activity was measured on systemic P388 murine leukemia cells. Maximum tested dose 3 mg/kg/day.; format: functional, Mus musculus; outline: as §1

IC50 (LoVo/Dx (Homo sapiens)): > 100 µg/mL
Compound: CNCCNc1ccc2c3c(nn2CCNCCO)-c2cnccc2C(=O)c13 [NORTOPIXANTRONE]
TWI (MX1 [1]): 96% | T/C (P388 [2]): 167% | IC50 (LoVo [3]): 0.54 µg/mL (≈ 1.42 µM) | RI (LoVo [4]): >185

IC50 (LoVo/Dx (Homo sapiens)): > 100 µg/mL
Compound: NCCNc1ccc2c3c(nn2CCNCCO)-c2cnccc2C(=O)c13
TWI (MX1 [5]): 74% | IC50 (LoVo [3]): 2.17 µg/mL (≈ 5.92 µM) | T/C (P388 [6]): 175% | RI (LoVo [4]): >46

IC50 (LoVo/Dx (Homo sapiens)): 2.13 µg/mL (≈ 5.43 µM)
Compound: CN(C)CCCNc1ccc2c3c(nn2CCN(C)C)-c2cnccc2C(=O)c13
IC50 (LoVo [3]): 0.33 µg/mL (≈ 0.841 µM) | TWI (MX1 [7]): 141% | T/C (P388 [8]): 138% | RI (LoVo [4]): 6.4

IC50 (LoVo/Dx (Homo sapiens)): > 100 µg/mL
Compound: NCCn1nc2c3c(c(NCCN(CCO)CCO)ccc31)C(=O)c1ccncc1-2
TWI (MX1 [9]): 50% | IC50 (LoVo [3]): 46.4 µg/mL (≈ 113 µM) | T/C (P388 [10]): 194% | RI (LoVo [4]): 2.1

Compound: CN(C)CCn1nc2c3c(c(NCCCN)ccc31)C(=O)c1ccncc1-2
T/C (P388 [11]): 125% | IC50 (LoVo [3]): 1.65 µg/mL (≈ 4.53 µM) | TWI (MX1 [12]): 73% | IC50 (LoVo/Dx (Homo sapiens)): 12.5 µg/mL (≈ 34.3 µM) | RI (LoVo [4]): 7.6

Compound: O=C1c2c(O)ccc(O)c2C(=O)c2c(NCCNCCO)ccc(NCCNCCO)c21 [MITOXANTRONE]
TWI (MX1 [13]): 57% | IC50 (LoVo [3]): 0.024 µg/mL (≈ 0.054 µM) | T/C (P388 [14]): 197% | IC50 (LoVo/Dx (Homo sapiens)): 0.67 µg/mL (≈ 1.51 µM) | RI (LoVo [4]): 28

IC50 (LoVo/Dx (Homo sapiens)): > 100 µg/mL
Compound: CN(C)CCNc1ccc2c3c(nn2CCO)-c2cnccc2C(=O)c13
TWI (MX1 [15]): 16% | IC50 (LoVo [3]): 18.5 µg/mL (≈ 52.6 µM) | T/C (P388 [8]): 112% | RI (LoVo [4]): >5.4

IC50 (LoVo/Dx (Homo sapiens)): > 100 µg/mL
Compound: NCCNc1ccc2c3c(nn2CCO)-c2cnccc2C(=O)c13
T/C (P388 [16]): 106% | IC50 (LoVo [3]): 28.6 µg/mL (≈ 88.4 µM) | RI (LoVo [4]): >3.5

IC50 (LoVo/Dx (Homo sapiens)): 53 µg/mL (≈ 97.5 µM)
Compound: COc1cccc2c1C(=O)c1c(O)c3c(c(O)c1C2=O)C[C@@](O)(C(=O)CO)C[C@@H]3O[C@H]1C[C@H](N)[C@H](O)[C@H](C)O1 [DOXORUBICIN]
TWI (MX1 [17]): 64% | IC50 (LoVo [3]): 0.58 µg/mL (≈ 1.07 µM) | T/C (P388 [18]): 200% | RI (LoVo [4]): 91.3

IC50 (LoVo/Dx (Homo sapiens)): > 100 µg/mL
Compound: NCCn1nc2c3c(c(NCCN4CCOCC4)ccc31)C(=O)c1ccncc1-2
IC50 (LoVo [3]): 1.76 µg/mL (≈ 4.48 µM) | T/C (P388 [8]): 129% | TWI (MX1 [19]): 32% | RI (LoVo [4]): >57

IC50 (LoVo/Dx (Homo sapiens)): 2 µg/mL (≈ 5.1 µM)
Compound: CN(C)CCCn1nc2c3c(c(NCCN(C)C)ccc31)C(=O)c1ccncc1-2
IC50 (LoVo [3]): 0.24 µg/mL (≈ 0.611 µM) | T/C (P388 [6]): 270% | RI (LoVo [4]): 8.3 | TWI (MX1 [20]): 55%

IC50 (LoVo/Dx (Homo sapiens)): 15.7 µg/mL (≈ 41.5 µM)
Compound: CCN(CC)CCNc1ccc2c3c(nn2CCN)-c2cnccc2C(=O)c13
T/C (P388 [21]): 147% | IC50 (LoVo [3]): 0.52 µg/mL (≈ 1.37 µM) | TWI (MX1 [19]): 51% | RI (LoVo [4]): 30

IC50 (LoVo/Dx (Homo sapiens)): 1.55 µg/mL (≈ 3.79 µM)
Compound: CN(C)CCn1nc2c3c(c(NCCN(C)CCO)ccc31)C(=O)c1ccncc1-2
IC50 (LoVo [3]): 0.049 µg/mL (≈ 0.12 µM) | TWI (MX1 [22]): 75% | T/C (P388 [6]): 280% | RI (LoVo [4]): 31.6

IC50 (LoVo/Dx (Homo sapiens)): 15.4 µg/mL (≈ 47.8 µM)
Compound: NCCNc1ccc2c3c(nn2CCN)-c2cnccc2C(=O)c13
TWI (MX1 [23]): 70% | IC50 (LoVo [3]): 0.86 µg/mL (≈ 2.67 µM) | T/C (P388 [10]): 194% | RI (LoVo [4]): 18

IC50 (LoVo/Dx (Homo sapiens)): > 100 µg/mL
Compound: CN(C)CCn1nc2c3c(c(NCCn4ccnc4)ccc31)C(=O)c1ccncc1-2
IC50 (LoVo [3]): 1.1 µg/mL (≈ 2.74 µM) | T/C (P388 [8]): 150% | RI (LoVo [4]): >91 | TWI (MX1 [24]): 70%

IC50 (LoVo/Dx (Homo sapiens)): 0.39 µg/mL (≈ 0.932 µM)
Compound: CN(C)CCn1nc2c3c(c(NCCN4CCCCC4)ccc31)C(=O)c1ccncc1-2
T/C (P388 [25]): 113% | IC50 (LoVo [3]): 0.35 µg/mL (≈ 0.836 µM) | RI (LoVo [4]): 1.1 | TWI (MX1 [20]): 6%
